# Results from different studies.
# ADORA2B: Adenosine receptor A2b (ADORA2B, Homo sapiens, UniProt P29275)
# Melanocortin receptor 3: Melanocortin receptor 3 (Mus musculus, UniProt P33033)
# PBRM1 bromodomain: Protein polybromo-1, bromodomain (PBRM1, Homo sapiens, UniProt Q86U86)
Structure (SMILES),target,observed,mode,method,notes,measurement,value
CCCCCCCC/C=C\CCCCCCCC(=O)SCCNC(=O)CCNC(=O)[C@H](O)C(C)(C)COP(=O)(O)OP(=O)(O)OC[C@H]1O[C@@H](n2cnc3c(N)ncnc32)[C@H](O)[C@@H]1OP(=O)(O)O,"fadR (Vibrio cholerae, UniProt Q9KQU8)",binding,,ITC,,Kd,6 nM
Nc1nc2c(ncn2[C@@H]2O[C@H](COP(=O)(O)OP(=O)(O)O)[C@@H](OP(=O)(O)OP(=O)(O)O)[C@H]2O)c(=O)[nH]1,"speC (Escherichia coli, UniProt P21169)",binding,,ITC,,Kd,1600 nM
CCOc1cc(-c2nncn2C)ccc1Nc1ncc2cc(C)nc(NCC(C)(C)C)c2n1,"Dual serine/threonine and tyrosine protein kinase (DSTYK, Homo sapiens, UniProt Q6XUX3)",binding,,competition with immobilised ligand,,Kd,170 nM
COCCOc1ccc(N2CCN(CCn3ncc4c3nc(N)n3nc(-c5ccco5)nc43)CC2)cc1,ADORA2B,ligand displacement,,radioligand,cell membranes,Ki,> 1000 nM
CSCC[C@H](NC(=O)[C@@H](NC(=O)[C@@H](N)Cc1ccc(O)cc1)C(C)C)C(=O)NCC(=O)N[C@@H](Cc1c[nH]cn1)C(=O)N[C@@H](Cc1ccccc1)C(=O)O,Melanocortin receptor 3,reporter gene,agonist,,,EC50,> 100000 nM
CCCCCCN1CCCn2c1nc1c2c(=O)n(C)c(=O)n1C,ADORA2B,ligand displacement,,radioligand,cell membranes,Ki,> 10000 nM
c1cncc(-c2cccc(Nc3nccc(NC4CCCCC4)n3)c2)c1,"Tyrosine-protein kinase JAK1, JH2 (JAK1, Homo sapiens, UniProt P23458)",binding,,competition with immobilised ligand,,Kd,290 nM
Cc1ncsc1-c1ccc(CNC(=O)[C@@H]2C[C@H](O)CN2C(=O)[C@@H](NC(=O)C2(F)CC2)C(C)(C)C)c(OCCOc2ccc(CN3CCN(c4cc(-c5ccccc5O)nnc4N)CC3)cc2)c1,PBRM1 bromodomain,binding,,SPR,,Kd,620 nM
Cc1[nH]c2ccccc2c1CCNC(=O)c1ccc(N(C)C)cc1,"Prostaglandin E2 receptor EP2 subtype (PTGER2, Homo sapiens, UniProt P43116)",cAMP,antagonist,TR-FRET,,Kb,~10 nM
COc1cc(Nc2ncc3c(n2)-c2ccc(Cl)cc2C(c2c(F)cccc2OC)=NC3)ccc1C(=O)O,"Tyrosine-protein kinase Tec (TEC, Homo sapiens, UniProt P42680)",binding,,,lysate,Kd,9860 nM
CCCN1CCCn2c1nc1c2c(=O)n(C)c(=O)n1C,ADORA2B,ligand displacement,,radioligand,cell membranes,Ki,> 10000 nM
N=C(N)NCCC[C@H](NC(=O)[C@H](CC(=O)O)NC(=O)[C@H](Cc1c[nH]c2ccccc12)NC(=O)[C@H](CCCNC(=N)N)NC(=O)[C@@H](N)Cc1ccccc1)C(=O)N[C@@H](Cc1ccccc1)C(=O)NCC(=O)O,Melanocortin receptor 3,reporter gene,agonist,,,EC50,> 100000 nM
CCCCCC(C)N1CCCn2c1nc1c2c(=O)n(C)c(=O)n1C (stereo not drawn),ADORA2B,ligand displacement,,radioligand,cell membranes,Ki,> 10000 nM
CCCCN1CCC(COC(=O)c2ccc(N)c(OCF)c2)CC1,"Muscarinic acetylcholine receptor M1 (CHRM1, Homo sapiens, UniProt P11229)",cell-free assay,,radioligand,,Ki,> 10000 nM
C=CN1CCCn2c1nc1c2c(=O)n(C)c(=O)n1C,ADORA2B,ligand displacement,,radioligand,cell membranes,Ki,> 10000 nM
N=C(N)NCCC[C@H](NC(=O)[C@@H](N)CC(=O)O)C(=O)N[C@@H](Cc1ccccc1)C(=O)O,Melanocortin receptor 3,reporter gene,agonist,,,EC50,> 100000 nM
Cc1ncsc1-c1ccc(CNC(=O)[C@@H]2C[C@@H](O)CN2C(=O)[C@@H](NC(=O)C2(F)CC2)C(C)(C)C)c(OCCOCCOCCN2CCN(c3cc(-c4ccccc4O)nnc3N)CC2)c1,PBRM1 bromodomain,binding,,SPR,,Kd,2700 nM
N=C(N)NCCC[C@H](NC(=O)[C@H](CC(=O)O)NC(=O)[C@H](Cc1c[nH]c2ccccc12)NC(=O)[C@H](CCCNC(=N)N)NC(=O)[C@H](Cc1ccccc1)NC(=O)[C@@H](N)Cc1c[nH]cn1)C(=O)N[C@@H](Cc1ccccc1)C(=O)NCC(=O)O,Melanocortin receptor 3,reporter gene,agonist,,,EC50,2670 nM
CC(=O)N[C@H](C(=O)N1C[C@H](O)C[C@H]1C(=O)NCc1ccc(-c2scnc2C)cc1)C(C)(C)SCCCCCCNC(=O)C[C@@H]1N=C(c2ccc(Cl)cc2)c2c(sc(C)c2C)-n2c(C)nnc21,"Bromodomain-containing protein 2, BD2 (BRD2, Homo sapiens, UniProt P25440)",binding,,ITC,,Kd,94 nM
N=C(N)NCCC[C@H](NC(=O)[C@@H](N)CC(=O)O)C(=O)N[C@@H](Cc1ccccc1)C(=O)NCC(=O)O,Melanocortin receptor 3,reporter gene,agonist,,,EC50,> 100000 nM
CC(C)CCCC(C)N1CCCn2c1nc1c2c(=O)n(C)c(=O)n1C (stereo not drawn),ADORA2B,ligand displacement,,radioligand,cell membranes,Ki,> 10000 nM
CSCC[C@H](N)C(=O)NCC(=O)N[C@@H](Cc1c[nH]cn1)C(=O)N[C@@H](Cc1ccccc1)C(=O)N[C@@H](CCCNC(=N)N)C(=O)N[C@@H](Cc1c[nH]c2ccccc12)C(=O)N[C@@H](CC(=O)O)C(=O)N[C@@H](CCCNC(=N)N)C(=O)N[C@@H](Cc1ccccc1)C(=O)NCC(=O)O,Melanocortin receptor 3,reporter gene,agonist,,,EC50,260 nM
CCNC(=O)[C@H]1O[C@@H](n2cnc3c(N)nc(NN=C[C@H]4CCC=CO4)nc32)[C@H](O)[C@@H]1O,ADORA2B,GTPγS binding,agonist,,cell membranes,EC50,13200 nM
N=C(N)NCCC[C@H](NC(=O)[C@H](CC(=O)O)NC(=O)[C@H](Cc1c[nH]c2ccccc12)NC(=O)[C@H](CCCNC(=N)N)NC(=O)[C@H](Cc1ccccc1)NC(=O)[C@H](Cc1c[nH]cn1)NC(=O)CN)C(=O)N[C@@H](Cc1ccccc1)C(=O)NCC(=O)O,Melanocortin receptor 3,reporter gene,agonist,,,EC50,760 nM
CCN1CCCn2c1nc1c2c(=O)n(C)c(=O)n1C,ADORA2B,ligand displacement,,radioligand,cell membranes,Ki,> 10000 nM
N=C(N)NCCC[C@H](NC(=O)[C@H](Cc1ccccc1)NC(=O)[C@@H](N)Cc1cnc[nH]1)C(=O)N[C@@H](Cc1c[nH]c2ccccc12)C(=O)O,Melanocortin receptor 3,reporter gene,agonist,,,EC50,> 100000 nM
CCCCN1CCC(COC(=O)c2ccc(N)c(OC)c2)CC1,"5-hydroxytryptamine receptor 4 (HTR4, Homo sapiens, UniProt Q13639)",ligand displacement,,radioligand,,Ki,1.1 nM
